Active and inactive are the calls of the source. The rule behind the calls is not given here.
What was measured:
K562 [1] = experiment: Growth inhibition of human K562 cells at 250 uM after 48 hrs by cell proliferation assay; format: functional, cell-based
In short: (§1)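 K562 leukemia cells seeded at 3 × 10^4 per well in 96-well plates and exposed for 48 h to compounds in DMSO, including 250 μM. Readout was EZ-CyTox cell viability reagent with absorbance at 450 nm.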

[2] = Growth inhibition of rat 3Y1 cells at 250 uM after 48 hrs by cell proliferation assay; format: cell-based; conditions: 3y1, 48 h
In short: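 Cells seeded in 96-well plates at 5 × 10^3 per well. Compounds dissolved in DMSO and applied for 48 h. Viability read with an EZ-CyTox cell viability kit by absorbance at 450 nm.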

HL-60 [3] = experiment: Growth inhibition of human HL60 cells at 250 uM after 48 hrs by cell proliferation assay; format: functional, cell-based
MDA-MB-231 [4] = experiment: Growth inhibition of human MDA-MB-231 cells at 250 uM after 48 hrs by cell proliferation assay; format: functional, cell-based
In short: (§2)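 MDA-MB-231 breast adenocarcinoma cells at 5 × 10^3 per well in a 96-well microplate. Compounds were dissolved in DMSO and applied for 48 h, including a 250 μM level. Viability was measured with the EZ-CyTox kit as A450.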

Hep 3B2 = experiment: Growth inhibition of human Hep3B cells at 250 uM after 48 hrs by cell proliferation assay; format: functional, cell-based
In short: (§3)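 Hep3B hepatocellular carcinoma cells plated at 5 × 10^3 per well in 96-well format. Treatment with DMSO-dissolved compounds, including 250 μM, lasted 48 h. Proliferation was read with the EZ-CyTox kit by A450.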

HL-60 [5] = experiment: Growth inhibition of human HL60 cells after 48 hrs by cell proliferation assay; format: functional, cell-based; conditions: HL-60, 48 h
MDA-MB-231 [6] = experiment: Growth inhibition of human MDA-MB-231 cells after 48 hrs by cell proliferation assay; format: functional, cell-based; conditions: MDA-MB-231, 48 h; in short: as §2
[7] = Growth inhibition of human Hep3B cells after 48 hrs by cell proliferation assay; format: functional, cell-based, Hep 3B2; in short: as §3
[8] = Growth inhibition of rat 3Y1 cells after 48 hrs by cell proliferation assay; format: cell-based; conditions: 3Y1, 48 h
In short: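 Rat 3Y1 fibroblasts seeded at 5 × 10^3 per well in 96-well plates and exposed 48 h to DMSO-dissolved test compounds. Proliferation was quantified with the EZ-CyTox viability kit by absorbance at 450 nm.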

K562 [9] = experiment: Growth inhibition of human K562 cells after 48 hrs by cell proliferation assay; format: functional, cell-based; conditions: K562, 48 h; in short: as §1

## CC(=O)N1c2ccccc2[C@]2(O)C[C@@H]3C(=O)N[C@@H](CC(C)C)C(=O)N3[C@H]12 [PROTUBONINE A]
K562 [1]
  growth inhibition (GI): inactive
[2]
  growth inhibition (GI): Not Active
HL-60 [3]
  growth inhibition (GI): inactive
MDA-MB-231 [4]
  growth inhibition (GI): inactive
Hep 3B2
  growth inhibition (GI): inactive

## CC(=O)O[C@@]12C[C@@H]3C(=O)N[C@@H](CC(C)C)C(=O)N3[C@@H]1N(C(C)=O)c1ccccc12 [PROTUBONINE B]
K562 [1]
  growth inhibition (GI): inactive
[2]
  growth inhibition (GI): Not Active
HL-60 [3]
  growth inhibition (GI): inactive
MDA-MB-231 [4]
  growth inhibition (GI): inactive
Hep 3B2
  growth inhibition (GI): inactive

## CCC(C)[C@@H]1NC(=O)[C@@H](Cc2ccccc2)n2c1nc1c(c2=O)C=CC=CO1 (stereo not given in full) [PROTUBOXEPIN A]
HL-60 [5]
  IC50: 75 µM
MDA-MB-231 [6]
  IC50: 130 µM
[7]
  IC50: 150 µM
[8]
  IC50: 180 µM
K562 [9]
  IC50: 250 µM

Reference: ChEMBL document CHEMBL1799980, “Protuboxepins A and B and protubonines A and B from the marine-derived fungus Aspergillus sp. SF-5044” (J Nat Prod, 2011)
